Laboratory results reported in ChEMBL document CHEMBL4393678, “Novel Tetrahydroquinazolinamines as Selective Histamine 3 Receptor Antagonists for the Treatment of Obesity” (J Med Chem, 2019).
The source made the active and inactive calls. No cut-off for these calls is given here.

Assays:
[1] = molecular target: Histamine H2 receptor (Homo sapiens, UniProt P25021); assay: Agonist activity at recombinant human Gs-coupled H2 receptor expressed in HEK293T cells assessed as inhibition of forskolin-stimulated cAMP accumulation at 10 uM preincubated for 10 to 15 followed by forskolin-stimulation by Glo-sensor assay relative to control; format: functional, cell-based; parameters: scale not given: the % may be the effect or the level left
Sequence of Histamine H2 receptor (P25021 whole entry): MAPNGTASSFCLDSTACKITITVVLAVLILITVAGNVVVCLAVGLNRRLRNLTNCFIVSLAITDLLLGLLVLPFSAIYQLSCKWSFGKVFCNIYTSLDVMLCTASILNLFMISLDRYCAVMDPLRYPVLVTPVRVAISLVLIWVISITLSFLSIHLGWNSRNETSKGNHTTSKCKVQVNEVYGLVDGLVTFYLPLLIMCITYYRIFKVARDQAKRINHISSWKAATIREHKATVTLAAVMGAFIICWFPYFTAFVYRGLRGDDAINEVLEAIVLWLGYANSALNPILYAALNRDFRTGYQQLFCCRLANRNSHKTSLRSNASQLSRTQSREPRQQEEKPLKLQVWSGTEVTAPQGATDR
In short: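 HEK293T cells were transiently co-transfected with GloSensor-22F cAMP plasmid and human H2R plasmid, then held 15–18 h at 37 °C in 5% CO2. Cells were loaded with sodium luciferin (1 mg/ml) for 90 min. Agonist mode used 10 µM compound, with luminescence read directly after 10–15 min. Screening was in triplicate, scored as ≥50% change versus control.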

[2] = molecular target: Histamine H4 receptor (Homo sapiens) (UniProt Q9H3N8); assay: (§1) Antagonist activity at recombinant human Gi-coupled H4 receptor expressed in HEK293T cells assessed as reduction in histamine-induced inhibition of forskolin-stimulated cAMP accumulation at 10 uM preincubated for 10 to 15 followed by histamine addition for 10 mins and subsequent forskolin-stimulation by Glo-sensor assay; format: functional, cell-based
Sequence of Histamine H4 receptor (Homo sapiens) (Q9H3N8 whole entry): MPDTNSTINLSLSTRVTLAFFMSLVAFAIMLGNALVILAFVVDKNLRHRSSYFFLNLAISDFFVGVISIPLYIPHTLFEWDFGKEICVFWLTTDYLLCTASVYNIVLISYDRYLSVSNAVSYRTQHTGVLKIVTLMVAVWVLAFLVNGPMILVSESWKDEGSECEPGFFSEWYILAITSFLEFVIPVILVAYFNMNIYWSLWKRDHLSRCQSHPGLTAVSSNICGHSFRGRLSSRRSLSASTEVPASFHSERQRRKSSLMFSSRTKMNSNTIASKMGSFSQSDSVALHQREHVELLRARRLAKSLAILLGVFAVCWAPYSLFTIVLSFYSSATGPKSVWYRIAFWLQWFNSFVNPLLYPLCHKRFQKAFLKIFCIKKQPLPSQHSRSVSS

[3] = molecular target: D(1A) dopamine receptor (Homo sapiens) (UniProt P21728); assay: as §1, with “Gs-coupled D1” for “recombinant human Gi-coupled H4”, “receptor (unknown origin)” for “receptor”, “accumulation” for “accumulation at 10 uM”; format: functional, cell-based
Sequence of D(1A) dopamine receptor (Homo sapiens) (P21728 whole entry): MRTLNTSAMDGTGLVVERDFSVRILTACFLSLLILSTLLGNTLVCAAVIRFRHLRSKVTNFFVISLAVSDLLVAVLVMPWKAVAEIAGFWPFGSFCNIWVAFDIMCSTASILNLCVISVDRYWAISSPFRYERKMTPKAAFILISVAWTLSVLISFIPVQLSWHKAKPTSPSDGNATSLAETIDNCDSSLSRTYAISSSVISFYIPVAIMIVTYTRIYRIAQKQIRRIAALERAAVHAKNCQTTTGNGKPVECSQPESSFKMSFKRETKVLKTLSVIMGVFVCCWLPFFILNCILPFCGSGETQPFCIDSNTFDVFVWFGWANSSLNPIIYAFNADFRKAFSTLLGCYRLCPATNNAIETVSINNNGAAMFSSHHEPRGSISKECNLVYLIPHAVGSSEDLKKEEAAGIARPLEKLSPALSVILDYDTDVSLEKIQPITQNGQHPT

[4] = molecular target: D(1B) dopamine receptor (Homo sapiens) (UniProt P21918); assay: Agonist activity at Gs-coupled D5 receptor (unknown origin) expressed in HEK293T cells assessed as inhibition of forskolin-stimulated cAMP accumulation preincubated for 10 to 15 followed by forskolin-stimulation by Glo-sensor assay; format: functional, cell-based
Sequence of D(1B) dopamine receptor (Homo sapiens) (P21918 whole entry): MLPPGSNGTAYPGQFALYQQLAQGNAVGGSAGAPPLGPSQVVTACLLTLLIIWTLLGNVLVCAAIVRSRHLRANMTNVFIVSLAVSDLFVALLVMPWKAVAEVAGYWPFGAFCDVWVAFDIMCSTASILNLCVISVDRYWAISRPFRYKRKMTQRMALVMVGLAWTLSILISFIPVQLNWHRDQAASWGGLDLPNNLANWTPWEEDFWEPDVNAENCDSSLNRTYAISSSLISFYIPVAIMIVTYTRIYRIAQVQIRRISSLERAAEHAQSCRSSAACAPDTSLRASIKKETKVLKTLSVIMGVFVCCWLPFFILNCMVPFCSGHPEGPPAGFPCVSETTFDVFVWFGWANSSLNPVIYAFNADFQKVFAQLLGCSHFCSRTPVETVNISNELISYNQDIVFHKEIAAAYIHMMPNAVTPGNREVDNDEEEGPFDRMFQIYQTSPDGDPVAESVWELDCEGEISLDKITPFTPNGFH

[5] = molecular target: T1, Muscarinic acetylcholine receptor M1 (Homo sapiens) (UniProt P11229); assay: Antagonist activity at M1R (unknown origin) expressed in HEK293 cells harboring luc2P/NFAT-RE plasmid at 10 uM after 6 to 8 hrs by luciferase reporter gene assay; format: cell-based
T1 sequence (whole entry): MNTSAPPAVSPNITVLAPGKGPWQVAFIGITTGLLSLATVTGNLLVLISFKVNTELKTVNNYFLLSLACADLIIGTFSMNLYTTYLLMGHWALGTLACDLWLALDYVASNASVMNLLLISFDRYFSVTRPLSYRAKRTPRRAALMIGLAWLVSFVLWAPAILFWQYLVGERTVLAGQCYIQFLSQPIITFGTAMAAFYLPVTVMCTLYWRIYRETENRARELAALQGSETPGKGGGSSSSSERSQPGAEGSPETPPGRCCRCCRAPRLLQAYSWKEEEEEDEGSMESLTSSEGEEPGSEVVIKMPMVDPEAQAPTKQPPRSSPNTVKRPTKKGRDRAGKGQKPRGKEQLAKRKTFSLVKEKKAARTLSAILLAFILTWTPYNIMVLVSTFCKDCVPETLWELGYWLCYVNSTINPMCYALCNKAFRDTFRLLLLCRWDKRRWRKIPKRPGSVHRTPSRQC
In short: (§2)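 NFAT-RE luciferase assay in HEK293T cells transiently co-transfected with luc2P/NFAT-RE plasmid and receptor plasmid. Cells plated in DMEM and incubated overnight at 37 °C, 5% CO₂. Compounds and reference ligands applied for 6-8 h. Luciferase read after adding Bright-Glo substrate (1 mg/ml final).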

[6] = molecular target: Free fatty acid receptor 1 (Homo sapiens) (UniProt O14842); assay: Antagonist activity at GPR40 (unknown origin) expressed in HEK293 cells harboring luc2P/NFAT-RE plasmid at 10 uM after 6 to 8 hrs by luciferase reporter gene assay; format: cell-based; in short: as §2
Sequence of Free fatty acid receptor 1 (Homo sapiens) (O14842 whole entry): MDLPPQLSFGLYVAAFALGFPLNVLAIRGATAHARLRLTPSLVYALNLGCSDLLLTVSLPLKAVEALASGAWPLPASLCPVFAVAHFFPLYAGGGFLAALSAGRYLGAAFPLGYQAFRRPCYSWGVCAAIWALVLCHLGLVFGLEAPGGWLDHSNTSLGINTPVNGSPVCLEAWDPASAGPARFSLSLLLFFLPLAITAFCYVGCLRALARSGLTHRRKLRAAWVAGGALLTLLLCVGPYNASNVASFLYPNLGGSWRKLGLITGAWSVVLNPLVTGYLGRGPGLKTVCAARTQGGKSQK

[7] = molecular target: T2, G-protein coupled bile acid receptor 1 (Homo sapiens) (UniProt Q8TDU6); assay: as §1, with “Gs-coupled GPBAR1 (unknown origin)” for “recombinant human Gi-coupled H4 receptor”, “accumulation” for “accumulation at 10 uM”; format: functional, cell-based
T2 sequence (whole entry): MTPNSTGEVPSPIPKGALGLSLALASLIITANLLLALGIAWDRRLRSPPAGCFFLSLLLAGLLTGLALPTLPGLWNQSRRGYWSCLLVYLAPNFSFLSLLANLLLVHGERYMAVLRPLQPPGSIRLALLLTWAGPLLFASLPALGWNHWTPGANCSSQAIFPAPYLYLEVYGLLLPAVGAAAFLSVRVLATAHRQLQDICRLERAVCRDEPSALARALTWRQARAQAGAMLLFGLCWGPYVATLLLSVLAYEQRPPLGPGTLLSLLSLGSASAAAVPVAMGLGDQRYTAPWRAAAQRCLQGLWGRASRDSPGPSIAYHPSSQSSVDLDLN

[8] = Ratio of AUClast in C57BL/6J mouse brain assessed as 4-(2-Amino-8-methyl-5,6,7,8-tetrahydroquinazolin-4-yl)phenol level to AUClast in C57BL/6J mouse serum assessed as 4-(2-Amino-8-methyl-5,6,7,8-tetrahydroquinazolin-4-yl)phenol level; format: ADME
In short: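 Male C57BL/6J mice (6–8 weeks) were fasted 12–16 h, then given a single oral dose of 20 mg/kg as a 2.5 mg/mL suspension in 1% gum acacia/water (n=5 per time point). Serum and brain (homogenised 1:6 in PBS) were sampled up to 24 h. Parent and demethylated metabolite were measured by LC-MS/MS (range 0.25–200 ng/mL). AUC ran to the last observation.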

[9] = Cmax in C57BL/6J mouse brain at 20 mg/kg, po by LC-MS/MS analysis; format: ADME, organism-based; parameters: dose 20 mg/kg, route oral; details: in vivo
In short: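 Male C57BL/6J mice (6-8 weeks, 20 ± 5 g) fasted overnight (12-16 h) got a single 20 mg/kg oral dose as 2.5 mg/mL suspension in 1% w/v gum acacia; n=5 per time point. Serum and brain (PBS homogenate 1:6 w/v) sampled up to 24 h. Parent and demethylated metabolite quantified by LC-MS/MS after liquid-liquid extraction (C18, MRM, phenacetin internal standard; linear 0.25-200 ng/mL). Two-compartment open model fit.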

[10] = AUClast in C57BL/6J mouse brain assessed as 4-(2-Amino-8-methyl-5,6,7,8-tetrahydroquinazolin-4-yl)phenol level at 20 mg/kg, po by LC-MS/MS analysis; format: ADME, organism-based; parameters: dose 20 mg/kg, time 0 - last, route oral; details: in vivo
In short: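 Male C57BL/6J mice, 6-8 weeks, 20 ± 5 g, fasted overnight (12-16 h), n = 5 per time point. Single 20 mg/kg oral dose given by feeding needle as a 2.5 mg/mL suspension in 1% w/v gum acacia and water. Serum and brain (homogenized 1:6 w/v in PBS) sampled up to 24 h. Liquid-liquid extraction, then LC-MS/MS in positive MRM mode with phenacetin as internal standard. Linear range 0.25-200 ng/mL. Non-compartmental and compartmental analysis.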

[11] = Fraction unbound in C57BL/6J mouse brain by equilibrium dialysis method; format: ADME, tissue-based
In short: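 Plasma protein binding and unbound fraction in mouse brain tissue homogenate measured by equilibrium dialysis.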

[12] = test system: Mus musculus; assay: In vivo antagonist activity at H3R in 12 hrs fasted db/db-induced obese C57BL/6J mouse model assessed as increase in c-FOS expression in para-ventricular nucleus of hypothalamus at 20 mg/kg, ip measured after 90 mins by immunohistochemistry-based fluorescence assay; format: functional, organism-based
[13] = test system: Mus musculus; assay: Anti-obesity activity in 16 hrs fasted db/db-induced obese C57BL/6J mouse model assessed as change in blood total cholesterol level at 20 mg/kg, po measured after 6 weeks; format: functional, organism-based
[14] = test system: Mus musculus; assay: Anti-obesity activity in 16 hrs fasted db/db-induced obese C57BL/6J mouse model assessed as change in blood TG level at 20 mg/kg, po measured after 6 weeks; format: functional, organism-based

**Q.** Which Activity [1] does the source give for `COc1ccc(-c2nc(N)nc3c2CCCC3C)cc1` (racemic) here?
**A.** < 50%

**Q.** And the inhibition [2]?
**A.** inactive

**Q.** What about the inhibition [3] of the same molecule?
**A.** inactive

**Q.** What about the INH [4] of the same molecule?
**A.** > 10 µM

**Q.** What about the inhibition [5] of the same molecule?
**A.** inactive

**Q.** And the inhibition [6]?
**A.** inactive

**Q.** What about the inhibition [7] of the same molecule?
**A.** inactive

**Q.** And the “Ratio AUC” value [8]?
**A.** 6.1%

**Q.** What about the Cmax [9] of the same molecule?
**A.** 323 ng/g

**Q.** And the AUClast [10]?
**A.** 100.7 ng·h/mL

**Q.** And the fraction unbound [11]?
**A.** 0.284

**Q.** What about the Activity [12] of the same molecule?
**A.** Active

**Q.** And the Activity [13]?
**A.** inactive

**Q.** What about the Activity [14] of the same molecule?
**A.** inactive
